By IC50 is commonly meant the concentration that inhibits the measured activity by half.

Experiment [1] relates to PC-3. The experiment is described as follows: Selectivity index, ratio of IC50 for mouse NIH/3T3 cells to IC50 for human PC3 cells. The format is functional. The method, boiled down: (§1)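 Index is the IC50 in normal NIH3T3 cells divided by the IC50 in each cancer line. […] HCPT and adriamycin were used as positive controls.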
For experiment [2], the system named is Bcap37. The experiment is described as follows: Cytotoxicity against human Bcap37 cells after 72 hrs by MTT assay. Particulars: for IC50: Bcap37, 72 h. In kind it is functional, cell-based. The method, boiled down: (§2)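 Cancer lines grown in RPMI 1640 with 10% heat-inactivated FBS, 37 °C, 5% CO2. Cells trypsinized at 80-90% confluence, seeded at 2×10^3/well overnight, then given compounds (DMSO stocks diluted in medium) at various concentrations for 72 h at 37 °C. Controls: 0.1% DMSO negative, adriamycin positive. MTT (5 mg/ml) added for 4 h, formazan dissolved in SDS 12 h, A595 read. IC50 from dose-response curves.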
On the technique in general: Formazan colour is commonly taken as a measure of viable cells.

The subject of experiment [3] is Bcap37. The experiment in a line: Selectivity index, ratio of IC50 for mouse NIH/3T3 cells to IC50 for human Bcap37 cells. In kind it is functional. The method, boiled down:
as §1

The test system of experiment [4] is MGC-803. The experiment is described as follows: Selectivity index, ratio of IC50 for mouse NIH/3T3 cells to IC50 for human MGC803 cells. The format is functional. The gist of the method: as §1
Experiment [5] has as its system PC-3. The experiment is described as follows: (§3) Cytotoxicity against human PC3 cells after 72 hrs by MTT assay. In kind it is functional, cell-based. The method, boiled down: (§4)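 Cells trypsinized at 80-90% confluence, seeded at 2×10^3/well overnight, then given compounds (DMSO stocks diluted in medium) at various concentrations for 72 h at 37 °C. Controls: 0.1% DMSO negative, adriamycin positive. MTT (5 mg/ml) added for 4 h, formazan dissolved in SDS 12 h, A595 read. IC50 from dose-response curves.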

The nature of experiment [6]: as §3. The format is functional, cell-based. Particulars: PC-3, 72 h. The gist of the method: as §4
Experiment [7] has as its system A-375. The experiment is described as follows: Selectivity index, ratio of IC50 for mouse NIH/3T3 cells to IC50 for human A375 cells. The format is functional. The gist of the method: as §1
Experiment [8] has as its system MCF7. The experiment in a line: Selectivity index, ratio of IC50 for mouse NIH/3T3 cells to IC50 for human MCF7 cells. In kind it is functional. The gist of the method:
as §1

The test system of experiment [9] is A-375. The experiment in a line: Cytotoxicity against human A375 cells after 72 hrs by MTT assay. The format is functional, cell-based. The conditions noted are these: for IC50: A-375, 72 h. The method, boiled down: as §2
Experiment [10] concerns MGC-803. The experiment in a line: Cytotoxicity against human MGC803 cells after 72 hrs by MTT assay. The format is functional, cell-based. The conditions noted are these: for IC50: MGC-803, 72 h. The gist of the method: as §2
In experiment [11] the test system is MCF7. The experiment is described as follows: Cytotoxicity against human MCF7 cells after 72 hrs by MTT assay. The conditions noted are these: for IC50: MCF7, 72 h. In kind it is functional, cell-based. The gist of the method:
as §2

As to `C=C(C)[C@@H]1CC[C@]2(C(=O)OCCN3CCN(C(=O)c4ccccc4)CC3)CC[C@]3(C)[C@H](CC[C@@H]4[C@@]5(C)CCC(=O)C(C)(C)[C@@H]5CC[C@]43C)[C@@H]12`, the “Ratio IC50” value with PC-3 [1] stood at 9.85; with Bcap37 [3] it was 5.46; in the experiment with MGC-803 [4] it was 7.62; with A-375 [7] it was 6.41; in the experiment with MCF7 [8] it was 8.6. Besides, the Activity result in the experiment on Bcap37 [2], with PC-3 [5], in the experiment on A-375 [9], in the experiment with MGC-803 [10] and in the experiment with MCF7 [11] was “Dose-dependent effect” each time. For the same compound, the IC50 with Bcap37 [2] worked out at 7.4 µM; in [6] it was 4.1 µM; in the experiment on A-375 [9], 6.3 µM; with MGC-803 [10], 5.3 µM; with MCF7 [11] it was 4.7 µM.
Regarding `C=C(C)[C@@H]1CC[C@]2(C(=O)OCCCN3CCCC3)CC[C@]3(C)[C@H](CC[C@@H]4[C@@]5(C)CCC(=O)C(C)(C)[C@@H]5CC[C@]43C)[C@@H]12`, the Activity result in the experiment with Bcap37 [2], in the experiment on PC-3 [5], in the experiment with A-375 [9], in the experiment on MGC-803 [10] and with MCF7 [11] was “Dose-dependent effect” in each case. Moreover, the IC50 stood at 9.2 µM in the experiment on Bcap37 [2]; 7.6 µM in [6]; 8.3 µM in the experiment on A-375 [9]; 7.4 µM in the experiment on MGC-803 [10]; 8.4 µM in the experiment on MCF7 [11].
Regarding `C=C(C)[C@@H]1CC[C@]2(C(=O)OCCCCN(CC)CC)CC[C@]3(C)[C@H](CC[C@@H]4[C@@]5(C)CCC(=O)C(C)(C)[C@@H]5CC[C@]43C)[C@@H]12`, the “Ratio IC50” value in the experiment with PC-3 [1] was 5.32; with Bcap37 [3] it was 4.5; in the experiment with MGC-803 [4], 6.15; in the experiment on A-375 [7] it was 2.54; with MCF7 [8], 2.96. For the same compound, the Activity entry in the experiment on Bcap37 [2], with PC-3 [5], in the experiment on A-375 [9], in the experiment on MGC-803 [10] and in the experiment with MCF7 [11] was “Dose-dependent effect” each time. For the same compound, the IC50 was 5.2 µM in the experiment with Bcap37 [2]; 4.4 µM in experiment [6]; 9.2 µM in the experiment on A-375 [9]; 3.8 µM in the experiment with MGC-803 [10]; 7.9 µM with MCF7 [11].
In the case of `C=C(C)[C@@H]1CC[C@]2(C(=O)OCCN3CCOCC3)CC[C@]3(C)[C@H](CC[C@@H]4[C@@]5(C)CCC(=O)C(C)(C)[C@@H]5CC[C@]43C)[C@@H]12`, the Activity result in the experiment with Bcap37 [2], with PC-3 [5], with A-375 [9], in the experiment with MGC-803 [10] and with MCF7 [11] was “Dose-dependent effect” in each case. Further, the half-maximal inhibitory concentration (IC50) was found to be 8.8 µM in the experiment with Bcap37 [2]; 11.3 µM in experiment [6]; 10.5 µM with A-375 [9]; 9.4 µM with MGC-803 [10]; 10.1 µM with MCF7 [11].
With `C=C(C)[C@@H]1CC[C@]2(C(=O)OCCN3CCN(C(=O)c4ccc(F)c(F)c4)CC3)CC[C@]3(C)[C@H](CC[C@@H]4[C@@]5(C)CCC(=O)C(C)(C)[C@@H]5CC[C@]43C)[C@@H]12`, the “Ratio IC50” value came out at 4.02 in the experiment on PC-3 [1]; 4.74 in the experiment with Bcap37 [3]; 4.2 in the experiment with MGC-803 [4]; 2.57 with A-375 [7]; 5 with MCF7 [8]. Further, the Activity result in the experiment with Bcap37 [2], in the experiment on PC-3 [5], in the experiment with A-375 [9], in the experiment on MGC-803 [10] and in the experiment on MCF7 [11] was “Dose-dependent effect” each time. The IC50 in the experiment with Bcap37 [2] was 3.9 µM; in experiment [6] it was 4.6 µM; in the experiment with A-375 [9] it was 7.2 µM; in the experiment on MGC-803 [10], 4.4 µM; in the experiment with MCF7 [11], 3.7 µM.
As for `C=C(C)[C@@H]1CC[C@]2(C(=O)OCCCCBr)CC[C@]3(C)[C@H](CC[C@@H]4[C@@]5(C)CCC(=O)C(C)(C)[C@@H]5CC[C@]43C)[C@@H]12`, the Activity result in the experiment with Bcap37 [2], in the experiment with PC-3 [5], in the experiment on A-375 [9], in the experiment on MGC-803 [10] and in the experiment with MCF7 [11] was “Dose-dependent effect” each time. Also, the 50% inhibitory concentration (IC50) (in the experiment with Bcap37 [2]; in [6]; in the experiment on A-375 [9]; in the experiment on MGC-803 [10]; in the experiment on MCF7 [11]) was over 20 µM in each case.
As for `C=C(C)[C@@H]1CC[C@]2(C(=O)OCCCN(CC)CC)CC[C@]3(C)[C@H](CC[C@@H]4[C@@]5(C)CCC(=O)C(C)(C)[C@@H]5CC[C@]43C)[C@@H]12`, the Activity result in the experiment on Bcap37 [2], with PC-3 [5], in the experiment with A-375 [9], with MGC-803 [10] and in the experiment with MCF7 [11] was “Dose-dependent effect” throughout. In addition, the IC50 amounted to 6.1 µM in the experiment on Bcap37 [2]; 7 µM in [6]; 9.3 µM with A-375 [9]; 6.8 µM with MGC-803 [10]; 7.3 µM in the experiment on MCF7 [11].
With `C=C(C)[C@@H]1CC[C@]2(C(=O)OCCN3CCN(C(=O)C(CC)CCCC)CC3)CC[C@]3(C)[C@H](CC[C@@H]4[C@@]5(C)CCC(=O)C(C)(C)[C@@H]5CC[C@]43C)[C@@H]12` (stereo not given in full), the Activity result with Bcap37 [2], in the experiment with PC-3 [5], in the experiment on A-375 [9], in the experiment on MGC-803 [10] and with MCF7 [11] was “Dose-dependent effect” throughout. Moreover, the IC50 in the experiment with Bcap37 [2] is 18.7 µM; in experiment [6], over 20 µM; in the experiment on A-375 [9], over 20 µM; in the experiment on MGC-803 [10], 13.4 µM; in the experiment with MCF7 [11] it was 15.4 µM.
With `C=C(C)[C@@H]1CC[C@]2(C(=O)OCCCCN3CCCC3)CC[C@]3(C)[C@H](CC[C@@H]4[C@@]5(C)CCC(=O)C(C)(C)[C@@H]5CC[C@]43C)[C@@H]12`, the “Ratio IC50” value with PC-3 [1] is given as 4.28; in the experiment on Bcap37 [3], 6.11; with MGC-803 [4], 7.18; in the experiment with A-375 [7], 3.38; with MCF7 [8], 5.31. Further, the Activity result with Bcap37 [2], in the experiment on PC-3 [5], in the experiment with A-375 [9], in the experiment on MGC-803 [10] and in the experiment on MCF7 [11] was “Dose-dependent effect” in each case. Moreover, the IC50 in the experiment with Bcap37 [2] was found to be 4.7 µM; in experiment [6] it was 6.7 µM; with A-375 [9], 8.5 µM; in the experiment on MGC-803 [10] it was 4 µM; in the experiment on MCF7 [11] it was 5.4 µM.
As to `C=C(C)[C@@H]1CC[C@]2(C(=O)OCCN3CCN(C(=O)CCCCCCCC)CC3)CC[C@]3(C)[C@H](CC[C@@H]4[C@@]5(C)CCC(=O)C(C)(C)[C@@H]5CC[C@]43C)[C@@H]12`, the Activity result in the experiment with Bcap37 [2], in the experiment with PC-3 [5], with A-375 [9], in the experiment with MGC-803 [10] and in the experiment on MCF7 [11] was “Dose-dependent effect” each time. The IC50 in the experiment with Bcap37 [2] was over 20 µM; in [6], over 20 µM; in the experiment on A-375 [9] it was over 20 µM; in the experiment with MGC-803 [10] it was over 20 µM; in the experiment on MCF7 [11], 17.6 µM.
`C=C(C)[C@@H]1CC[C@]2(C(=O)OCCN3CCN(C(=O)c4ccccc4C)CC3)CC[C@]3(C)[C@H](CC[C@@H]4[C@@]5(C)CCC(=O)C(C)(C)[C@@H]5CC[C@]43C)[C@@H]12`: the “Ratio IC50” value with PC-3 [1] is recorded as 2.43; in the experiment on Bcap37 [3], 3.3; in the experiment on MGC-803 [4] it was 4.69; in the experiment on A-375 [7], 4.69; with MCF7 [8], 3.91. Further, the Activity result with Bcap37 [2], in the experiment on PC-3 [5], with A-375 [9], in the experiment on MGC-803 [10] and with MCF7 [11] was “Dose-dependent effect” throughout. For the same compound, the 50% inhibitory concentration (IC50) in the experiment with Bcap37 [2] was found to be 6.4 µM; in [6], 8.7 µM; in the experiment on A-375 [9], 4.5 µM; in the experiment on MGC-803 [10], 4.5 µM; in the experiment on MCF7 [11] it was 5.4 µM.

The values above are taken from ChEMBL document CHEMBL3414513, “Synthesis and biological evaluation of betulonic acid derivatives as antitumor agents” (Eur J Med Chem, 2015).
